Measured values from different studies.
Protocols differ between the studies behind these lines. In brackets after ≈: the same amount, converted by molar mass.
Organism: Klebsiella pneumoniae

| Compound | test | test system | conditions | quantity | result |
| --- | --- | --- | --- | --- | --- |
| CC(C)(C)OC(=O)N1CCN(c2cc(C(=O)NCC(=O)O)ccc2NC(=O)c2cc(Br)c(Br)[nH]2)CC1 | microbial growth, broth dilution | ATCC700603 |  | MIC | > 32 µg/mL |
| CC(C)(O/N=C(\C(=O)N[C@@H]1C(=O)N2C(C(=O)[O-])=C(C[n+]3ccccc3)CS[C@H]12)c1csc(N)n1)C(=O)O | microbial growth, disc diffusion |  | 2000 µg/mL, 24 h | inhibition zone | 12 mm |
| CCC(C)CCCC(=O)N[C@@H](CCN)C(=O)N[C@H](C(=O)N[C@@H](CCN)C(=O)N[C@H]1CCNC(=O)[C@H]([C@@H](C)O)NC(=O)[C@H](CCN)NC(=O)[C@H](CCN)NC(=O)[C@H](CC(C)C)NC(=O)[C@@H](CC(C)C)NC(=O)[C@H](CCN)NC1=O)[C@@H](C)O (stereo partly drawn) | microbial growth, broth dilution |  |  | MIC | 0.5 µg/mL (≈ 0.433 µM) |
| CC(C)(O/N=C(\C(=O)N[C@@H]1C(=O)N2C(C(=O)[O-])=C(C[n+]3ccccc3)CS[C@H]12)c1csc(N)n1)C(=O)O | microbial growth, broth dilution | ATCC13883 | 20 h | MIC | < 0.5 µg/mL |
| C[C@H]1COc2c(N3CCN(C)CC3)c(F)cc3c(=O)c(C(=O)O)cn1c23 | microbial killing | ATCC27736 |  | MBC | 0.06 µg/mL (≈ 0.166 µM) |
| COc1cc(C=Nc2ccccc2Br)ccc1O | microbial growth, disc diffusion |  | 2000 µg/mL, 24 h | inhibition zone | 14.7 mm |
| Cl.N[C@H]1CCN(c2cc(C(=O)NCC(=O)O)ccc2NC(=O)c2cc(Br)c(Br)[nH]2)C1 | microbial growth, broth dilution | ATCC700603 |  | MIC | > 32 µg/mL |
| C[C@@H](O)[C@H]1C(=O)N2C(C(=O)O)=C(S[C@@H]3CN[C@H](C(=O)N(C)C)C3)[C@H](C)[C@H]12 | microbial growth, broth dilution |  | clinical isolate | MIC90 | 1020 µg/mL (≈ 2670 µM) |
| C[C@@H](O)[C@H]1C(=O)N2C(C(=O)O)=C(SCCN=CN)C[C@H]12 | microbial growth, disc diffusion |  | 2000 µg/mL, 24 h | inhibition zone | 20.5 mm |
| Cc1[nH]c(C(=O)Nc2ccc(C(=O)NCC(=O)O)cc2N2CC[C@@H](N)C2)c(Cl)c1Cl.Cl | microbial growth, broth dilution | ATCC700603 |  | MIC | > 32 µg/mL |
| CN(C)c1cc(NC(=O)CNC(C)(C)C)c(O)c2c1C[C@H]1C[C@H]3[C@H](N(C)C)C(O)=C(C(N)=O)C(=O)[C@@]3(O)C(O)=C1C2=O | microbial growth, broth dilution |  |  | MIC | 0.5 µg/mL (≈ 0.854 µM) |
| COc1cc(C=Nc2cccc(O)c2)ccc1O | microbial growth, disc diffusion |  | 2000 µg/mL, 24 h | inhibition zone | 15.5 mm |
